The results in this text go back to ChEMBL document CHEMBL1122715, “beta-Lapachone: synthesis of derivatives and activities in tumor models” (1984).

≈ marks a conversion by molar mass, not a printed value.

One assay relates to Mus musculus. Put plainly: Maximum tolerated dose (MTD, po) in uninfected NMRI mice.
Assay [1] relates to Rauscher murine leukemia virus. Put plainly: In vitro inhibition of RNA dependent DNA polymerase of Rauscher leukemia virus (RLV). In kind it is functional. The settings on record: read-out: ED50. Put shortly:
(§1)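 Reverse transcriptase activity assayed with poly(rA)·oligo(dT) or poly(rC)·oligo(dG) template-primer (20 μg/mL) and [³H]dTTP or [³H]dGTP substrate (20 μM, […]); inhibition read as loss of labelled nucleotide incorporation.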

Assay [2] concerns Avian myeloblastosis virus. Put plainly: In vitro inhibition of RNA dependent DNA polymerase of Avian myeloblastosis virus (AMV). The settings on record: read-out: ED50. In kind it is functional. The procedure, abridged: as §1

The MTD is the largest dose that counted as tolerated. A high value points to better tolerability. Regarding `CC1(c2ccccc2)CCC2=C(O1)c1ccccc1C(=O)C2=O` (stereo unspecified), the maximal tolerated dose (MTD) with Mus musculus is >2500 mg/kg. Also, the EC50 in assay [1] and in assay [2] was 2 µg/mL (≈ 6.57 µM) in each case. `CCC1(CC)CCC2=C(O1)c1ccccc1C(=O)C2=O` yielded an MTD with Mus musculus of 2500 mg/kg. For the same molecule, the EC50 in assay [2] came out at 2 µg/mL (≈ 7.4 µM). On to `O=C1C(=O)c2ccccc2C2=C1CCC1(CCCCCC1)O2`, for which the EC50 in assay [2] was 15 µg/mL (≈ 50.6 µM). Consider `COc1cc2c(cc1OC)C1=C(CCC(C)(C)O1)C(=O)C2=O`, for which, in the assay on Mus musculus, the MTD is >1250 mg/kg. In assay [2], the EC50 is 5 µg/mL (≈ 16.5 µM). The matching figures for `CCC1(C)CCC2=C(O1)c1ccccc1C(=O)C2=O` (stereo unspecified): 125 mg/kg and < 2 µg/mL. Regarding `CC1(C)CCC2=C(O1)c1ccc(Cl)cc1C(=O)C2=O`, the MTD in the assay on Mus musculus was >2500 mg/kg.

Turning to `O=C1C(=O)c2ccccc2C2=C1CCC1(CCCCC1)O2`, in the assay with Mus musculus, the MTD was >2500 mg/kg. Moreover, the EC50 in assay [2] turned out to be 3 µg/mL (≈ 10.6 µM). Consider `O=C1C(=O)c2ccccc2C2=C1CCC(c1ccccc1)O2` (stereo unspecified), for which the MTD with Mus musculus was >2500 mg/kg. Also, the EC50 in assay [2] was < 2 µg/mL. Taken in the same sequence, the figures for `O=C1C(=O)c2ccccc2C2=C1CCC1(CCCC1)O2` were >2500 mg/kg and 3 µg/mL (≈ 11.2 µM). Consider `Cc1ccc2c(c1)C(=O)C(=O)C1=C2OC(C)(C)CC1`, for which, in the assay with Mus musculus, the maximal tolerated dose (MTD) was >2500 mg/kg. Regarding `CC1(C)CCC2=C(O1)c1ccccc1C(=O)C2=O` [LAPACHONE], the MTD in the assay with Mus musculus was determined as 1250 mg/kg. The EC50 in assay [1] and in assay [2] was < 2 µg/mL throughout.
